According to publication PMC5965255 (Neoplasia (New York, N.Y.), 2016):
Values after ≈ are worked out from the molar mass of the structure shown.

What was measured:
Solubility of DHA-dFdC = type: physicochemical
In short: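 Indirect aqueous solubility used isopropyl myristate (IPM)/water partitioning. Saturated IPM solution was centrifuged (14,000 rpm, 10 min) and the supernatant measured by HPLC after methanol dilution (A1). Water was added at Vwater/VIPM 10, vortexed 5 min, left 15 min and centrifuged (14,000 rpm, 15 min). The IPM layer was re-assayed (A2) and the partition coefficient calculated from A1, A2 and the volume ratio.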

[1] = tested on: dFdC-sensitive cancer cell lines; details: various dFdC-sensitive cancer cell lines; cited from earlier work
Panc-02 cells = experiment: MTT cytotoxicity assay; type: cell-based, mouse; details: Panc-02, high concentrations (10-100 μM)
In short: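 Cells seeded at 1500/well and left overnight at 37°C, 5% CO2. Treated with serial concentrations of test compound, dFdC, DHA or 1:1 molar dFdC+DHA (lipids in DMSO, dFdC in medium). Exposure: Panc-1-luc 24 h, Panc-02 48 h, BxPC-3 72 h. In a separate Panc-02 run, 10-100 μM for 4 h. Survival read by MTT; IC50 obtained by curve fitting.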

[2] = tested on: Panc-1-luc human pancreatic tumors implanted SC; experiment: Antitumor activity in mice with subcutaneous Panc-1-luc tumors; type: in vivo, athymic nude mice; details: IP twice a week; DHA-dFdC 50 mg/kg or molar equivalent doses
In short: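 Male athymic nude mice (6-8 weeks) received SC injections of 5 × 10^6 Panc-1-luc cells in DMEM/Matrigel 1:1 (v/v) in the right flank. At 5-7 mm tumours (day 5), mice were randomised into 5 groups (n = 5-6). Groups got IP test compound at 50 mg/kg or molar equivalents. The vehicle was Tween 80/ethanol/water 1:0.52:8.48 with 5% w/v mannitol (dFdC in 5% mannitol). Dosing was twice weekly, up to six times. Caliper volumes were V = ½ × L1 × L2 × L2.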

tumor cells in culture = details: many tumor cells in culture; cited from earlier work
[3] = Pancreatic tissue levels and biodistribution after IV injection; type: in vivo, BALB/c mice; details: mouse pancreas, IV 75 mg/kg, noncompartmental
In short: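 Healthy female BALB/c mice (17-20 weeks) received 75 mg/kg IV in Tween 80/ethanol/5% mannitol aqueous solution. Mice were euthanized at six time points from 5 to 300, n = 3-4 each. Pancreas was homogenized, extracted with ethyl acetate and analysed by HPLC: methanol/1% acetic acid 85:15, 1.2 ml/min, detection 300 nm.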

[4] = tested on: orthotopic Panc-1-luc pancreatic tumors; experiment: Antitumor activity in mice with orthotopic Panc-1-luc tumors; type: in vivo, athymic nude mice
In short: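 Male athymic nude mice (6-8 weeks) received ~50 μl of Panc-1-luc cells (~2 × 10^7/ml in 1:1 DMEM/Matrigel) into the pancreas under isoflurane anaesthesia. After four weeks, randomised (n = 5-7) to test compound (Tween 80/ethanol/water, 5% w/v mannitol), dFdC at molar equivalent (~0.087 […], 5% mannitol) or untreated. IP twice weekly, seven doses in total. Tumours dissected and weighed 30 days after first dose.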

Panc-1-luc cells = details: cited from earlier work
[5] = cited from earlier work

SMILES: CCCCCCCCCCCCCCCCCC(=O)Nc1ccn(C2OC(CO)C(O)C2(F)F)c(=O)n1 (centres unmarked) [4-(N)-stearoyl dFdC]
- Solubility in water (Solubility of DHA-dFdC; direct method): 1.38 ± 1.60 µg/mL (≈ 2.61 µM)
- Solubility in water (Solubility of DHA-dFdC; indirect method (IPM/water partitioning), room temperature): 1.39 ± 0.10 µg/mL (≈ 2.62 µM)
- Cytotoxicity compared with dFdC [1]: not significantly more cytotoxic than dFdC

SMILES: CC/C=C\C/C=C\C/C=C\C/C=C\C/C=C\C/C=C\CCC(=O)O [DHA, Cis-4,7,10,13,16,19-docosahexaenoic acid]
- Cytotoxicity after 4 hours of coincubation (Panc-02 cells): did not show significant cytotoxicity
- Tumor growth compared with vehicle control [2]: did not significantly inhibit the tumor growth

SMILES: CC/C=C\C/C=C\C/C=C\C/C=C\C/C=C\C/C=C\CCC(=O)O[C@@H](C(=O)O[C@H]1C[C@@]2(O)[C@@H](OC(=O)c3ccccc3)[C@@H]3[C@]4(OC(C)=O)CO[C@@H]4C[C@H](O)[C@@]3(C)C(=O)[C@H](OC(C)=O)C(=C1C)C2(C)C)[C@@H](NC(=O)c1ccccc1)c1ccccc1 [DHA-paclitaxel conjugate]
- Cytotoxicity compared with paclitaxel (tumor cells in culture): not more cytotoxic than paclitaxel alone

SMILES: Cl.Nc1ccn([C@@H]2O[C@H](CO)[C@@H](O)C2(F)F)c(=O)n1 [dFdC, 2′, 2′-difluorodeoxycytidine HCl]
- AUC0 -∞ in pancreas [3]: 787.71 µg·min/g
- Tumor growth compared with vehicle control [2]: did not significantly inhibit the tumor growth
- Tumor growth ([4]; IP twice a week, DHA-dFdC 50 mg/kg, dFdC molar equivalent): did not show significant activity
- Cleaved lamin-A positive staining in tumors ([4]; compared with untreated mice): not different from that in mice that were left untreated
- Sensitivity of Panc-1 tumor cells (Panc-1-luc cells): resistant
- Loss of dFdC by deamination ([5]; after intravenous administration): about 90%
- Administered dFdC excreted in the urine [5]: More than 99%
- Unchanged dFdC in the urine [5]: 5%
